TDP2 inh: TDP2 (human) inhibition, absorbance primary screen; O95551; recombinant TDP2, T5PNP hydrolysis, p-nitrophenol absorbance 415 nm; inhibition, % at 12.8 µM; actives 0.34% (n = 370,000); AID 720702;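 active = inhibition above the mean of all tested compounds plus 3 SD, set per campaign, cut at about 25% in these data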;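 note: 0% = DMSO with enzyme and 100% = buffer with substrate but no TDP2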
Target sequence (O95551 whole entry, looked up): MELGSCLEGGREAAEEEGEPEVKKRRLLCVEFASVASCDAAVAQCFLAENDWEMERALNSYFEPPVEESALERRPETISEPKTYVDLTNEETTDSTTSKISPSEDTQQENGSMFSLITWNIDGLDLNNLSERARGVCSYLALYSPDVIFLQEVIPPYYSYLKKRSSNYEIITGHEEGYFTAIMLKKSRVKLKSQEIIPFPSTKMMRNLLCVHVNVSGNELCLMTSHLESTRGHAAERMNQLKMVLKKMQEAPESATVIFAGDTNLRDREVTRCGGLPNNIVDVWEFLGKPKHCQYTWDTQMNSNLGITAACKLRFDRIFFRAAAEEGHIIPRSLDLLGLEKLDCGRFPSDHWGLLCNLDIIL
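Test system: Human TDP2 enzyme | Reagent: 5 mM T5PNP | Compound dosing: 12.8 µM single point, 1% DMSO | Incubation: Enzyme reaction with compound for 2 h at 37 °C | Technique: p-Nitrophenol epi absorbance | Read-out: % inhibition relative to enzyme-containing and enzyme-free wells | Benchmarks: High control without enzyme, low control DMSO plus TDP2 | Replicates: Singlicate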
PP5 inh: inhibitors of human protein phosphatase 5 (PP5); P53041; purified PP5c, OMFP substrate fluorescence; inhibition, % at 6.7 µM; actives 0.18% (n = 320,000);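 active = inhibition above the campaign's mean inhibition across all tested compounds plus 3 SD, cut at about 9.5% in these data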;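 note: 0% = DMSO only and 100% = 100 µM cantharidin control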
PP1 inh: counter-screen for PP5 inhibitors: inhibitors of human PP1-alpha | inhibition, % at 6.7 µM | P62136 | purified PP1alpha, OMFP fluorescence | actives 0.9% (n = 320,000);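 active = inhibition above the mean inhibition of all tested compounds plus 3 SD, computed separately for each screening campaign, cut at about 15% in these data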
Target sequence (P62136 whole entry, looked up): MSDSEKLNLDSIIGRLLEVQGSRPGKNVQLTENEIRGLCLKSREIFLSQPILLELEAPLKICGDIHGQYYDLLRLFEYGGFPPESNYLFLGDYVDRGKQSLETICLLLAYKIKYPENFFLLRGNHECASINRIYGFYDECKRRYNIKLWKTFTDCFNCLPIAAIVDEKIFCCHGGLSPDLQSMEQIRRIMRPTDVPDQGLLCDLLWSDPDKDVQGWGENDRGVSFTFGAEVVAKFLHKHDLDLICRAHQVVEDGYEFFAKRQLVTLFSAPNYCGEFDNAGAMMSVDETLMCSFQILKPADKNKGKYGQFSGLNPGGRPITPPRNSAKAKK
GSTO1 counter: GSTO1 inhibition, counter-screen for RBBP9 inhibitors. P78417. recombinant GSTO1, activity-based probe fluorescence polarization. inhibition, % at 5.96 µM. actives 1.1% (n = 300,000);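 active = inhibition above the campaign mean inhibition plus 3 SD, cut at about 35% in these data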;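 note: 0% = GSTO1-1 with DMSO and 100% = wells lacking GSTO1-1 enzyme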
Apaf-1 inh: blocks human Apaf-1 apoptosome activity | O14727 | reconstituted apoptosome caspase-3 activity, DEVD-Rh110 fluorescence | inhibition, % at 20 µM | actives 0.71% (n = 330,000); active = inhibition of at least 40% at 20 µM;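 note: plate controls were DMSO wells for no effect and DEVD-CHO caspase inhibitor wells for full effect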
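System – cell-free apoptosome with Apaf-1, procaspase-3 and caspase-9 · Buffer or medium – pH 7.5 Hepes buffer with CHAPS, BSA, DTT · Also added – cytochrome c with DEVD-Rh110 · Times – 30 min compound preincubation, 50 min activation, room temperature · Technique – Rh110 fluorescence intensity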
GSTO1 inh conf: confirmation of human GSTO1 inhibitors; AID 2176; recombinant GSTO1, probe fluorescence polarization; inhibition, % at 5.96 µM; actives 54% (n = 2,400); shares compounds with GSTO1 counter;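 active = inhibition above the primary screen's cutoff, its mean inhibition plus 3 SD, cut at about 35% in these data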;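 note: loss of polarization as inhibitors block binding of rhodamine sulfonate ester activity probe; 0% = GSTO1 with DMSO and 100% = wells lacking GSTO1 enzyme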
Numbers without * were called inactive. Most compounds without a hit are left out; they make up all but 2.1% or so of the library.

What do the screens show for `O=C(Nc1ccc(N2CCN(c3ccc(O)cc3)CC2)cc1)Oc1ccccc1`?
TDP2 inh: -0.8; PP5 inh: 1.8; PP1 inh: 13.4; GSTO1 counter: 33.9; Apaf-1 inh: -25.6

Results for Nc1c(C(=O)Nc2ccccc2)sc2nc3c(c(-c4ccco4)c12)CCC3 ?
TDP2 inh: -2.5; PP5 inh: 2.8; PP1 inh: 2.7; GSTO1 counter: -4.1; Apaf-1 inh: 36.8

Results for O=[N+]([O-])c1ccc2c(c1N1CCCCC1)=NC1(CCCCC1)[N+]=2[O-] ?
TDP2 inh: -2.7; PP5 inh: -0.4; PP1 inh: -4.1; GSTO1 counter: 57.1*; Apaf-1 inh: 13.0; GSTO1 inh conf: 6.5

How did CCc1cc2c(nc1CC)CCCN2C do in these assays?
TDP2 inh: -10.9

How did C=CCN1C(=O)[C@@H](CC(=O)N2CCC(c3ccccc3)CC2)[C@]2(C(=O)OC)CCCCC=C12 do in these assays?
TDP2 inh: 1.9

How did COc1ccc2nc(N(CCN(C)C)C(=O)c3ccc(C(=O)c4ccccc4)cc3)sc2c1 do in these assays?
TDP2 inh: -1.2; PP5 inh: 1.7; PP1 inh: -2.5; GSTO1 counter: -5.2; Apaf-1 inh: 17.1

How did Cc1ccc(NC(=O)C2CCN(S(=O)(=O)c3c(C)noc3/C=C/N(C)C)CC2)cc1 do in these assays?
TDP2 inh: 6.2; PP5 inh: 2.6; PP1 inh: 2.5; GSTO1 counter: -1.7; Apaf-1 inh: 3.4

How did NC(=O)c1ccc(N=C2C(=O)Nc3ccc([N+](=O)[O-])cc32)cc1 do in these assays?
TDP2 inh: 44.1*; PP5 inh: 2.1; PP1 inh: 1.1; GSTO1 counter: 71.5*; Apaf-1 inh: 55.8*; GSTO1 inh conf: 30.0

What do the screens show for `COC(=O)[C@H](C(C)C)N(CCCc1cn(Cc2ccccc2)nn1)S(=O)(=O)c1ccccc1Br`?
TDP2 inh: -0.2

How did COCC(C)NC(=O)c1cc(-c2ccc(OC)c(OC)c2)on1 (centres undefined) do in these assays?
PP5 inh: 6.5; PP1 inh: -0.6; GSTO1 counter: 52.6*; Apaf-1 inh: -2.8; GSTO1 inh conf: 4.0

What do the screens show for `CC(C)(C)c1cc(CCC(=O)NCCc2ccccn2)cc(C(C)(C)C)c1O`?
TDP2 inh: -11.6; PP5 inh: 1.3; PP1 inh: -8.5; GSTO1 counter: 4.8; Apaf-1 inh: 3.8

Results for COc1cc(C2CC(c3cccs3)=NN2C(=O)CCl)ccc1OC(F)F (centres undefined) ?
TDP2 inh: 9.3; PP5 inh: 0.1; PP1 inh: -2.0; GSTO1 counter: 93.9*; Apaf-1 inh: 22.6; GSTO1 inh conf: 96.5*

How did O=C(CNC(=O)c1cccnc1)N=Nc1c(O)[nH]c2c(Br)cc(Br)cc12 do in these assays?
TDP2 inh: 10.6; PP5 inh: 2.7; PP1 inh: -1.6; GSTO1 counter: 85.0*; Apaf-1 inh: 5.0; GSTO1 inh conf: 40.6*

Results for CN(CCO)c1ccc2c(c1)Oc1ccccc1CN(Cc1cn(Cc3ccccc3C(F)(F)F)nn1)S2(=O)=O ?
TDP2 inh: -11.7

What do the screens show for `CCC(NC(C)C)C(O)c1ccc(O)c(O)c1` (centres undefined)?
TDP2 inh: 0.6; PP5 inh: 0.0; PP1 inh: 3.8; GSTO1 counter: 50.0*; Apaf-1 inh: -0.9; GSTO1 inh conf: 2.4

How did O=C(O)c1cc2c(cn1)[nH]c1ccccc12 do in these assays?
TDP2 inh: 14.2; PP5 inh: 1.1; PP1 inh: 13.4; GSTO1 counter: 55.9*; Apaf-1 inh: -0.6; GSTO1 inh conf: 17.1

How did COC1=C(c2ccccc2)C(=O)c2ccccc2C1=O do in these assays?
TDP2 inh: 7.1; PP5 inh: 3.2; PP1 inh: 4.9; GSTO1 counter: 43.9*; Apaf-1 inh: 16.0; GSTO1 inh conf: 35.5*

How did Oc1ccc(/C=N/N(c2ccccc2)c2ccccc2)c(O)c1O do in these assays?
TDP2 inh: 0.7; PP5 inh: 0.3; PP1 inh: 9.0; GSTO1 counter: 50.8*; Apaf-1 inh: 31.9; GSTO1 inh conf: 5.1

How did Cc1cc(O)c(N)c(C)c1Cl do in these assays?
TDP2 inh: -20.3; PP5 inh: 1.7; PP1 inh: -0.7; GSTO1 counter: 46.0*; Apaf-1 inh: 1.2; GSTO1 inh conf: 2.9

How did CCOC(=O)[C@]12CCCC=C1N(Cc1cccc3ccccc13)C(=O)[C@H](CC(=O)NCc1cccs1)C2 do in these assays?
TDP2 inh: -3.5

What do the screens show for `COc1ccc(/C=C/C(=O)NC(=S)NNC(=O)Cc2cccs2)cc1OC`?
TDP2 inh: -7.6; PP5 inh: 2.0; PP1 inh: 3.1; GSTO1 counter: -16.0; Apaf-1 inh: 15.3

What do the screens show for `c1csc(C2Nc3cccc4cccc(c34)N2)c1`?
TDP2 inh: 9.4; PP5 inh: 3.5; PP1 inh: -0.4; GSTO1 counter: 43.8*; Apaf-1 inh: 17.6; GSTO1 inh conf: 20.6

Results for CC[C@H]1/C(=C/c2ccccc2)N2C(=O)C[C@H](c3ccccc3)N=C2N1C ?
TDP2 inh: 5.0

How did Cc1c(NC(=O)CN2CCN(c3ccccc3)CC2)c(=O)n(-c2ccccc2)n1C do in these assays?
TDP2 inh: 0.7; PP5 inh: 0.0; PP1 inh: -2.0; GSTO1 counter: 3.8; Apaf-1 inh: -6.6

What do the screens show for `O=S(=O)(Nc1cccc2ccccc12)c1cccs1`?
TDP2 inh: -3.5; PP5 inh: 0.5; PP1 inh: 0.6; GSTO1 counter: 5.0; Apaf-1 inh: -2.9

What do the screens show for `Nc1c(C(=O)NCc2ccco2)sc2nc3c(cc12)C(=O)CCC3`?
TDP2 inh: 17.3; PP5 inh: 2.8; PP1 inh: 4.0; GSTO1 counter: 47.5*; Apaf-1 inh: -1.2; GSTO1 inh conf: 22.8

Results for CC(=O)N1CC=C2C(C#N)=C(N)C(C#N)(C#N)[C@H](c3ccoc3)[C@H]2C1 ?
TDP2 inh: 6.5; PP5 inh: 2.0; PP1 inh: 0.2; GSTO1 counter: 5.2; Apaf-1 inh: -0.5

Results for O=[N+]([O-])c1ccc(/C=[N+](\[O-])[C@@H]2CCCC[C@@H]2/[N+]([O-])=C/c2ccc([N+](=O)[O-])o2)o1 ?
TDP2 inh: 5.3; PP5 inh: 1.1; PP1 inh: 1.3; GSTO1 counter: 39.9*; Apaf-1 inh: 10.2; GSTO1 inh conf: 18.4

Results for Nc1ccc(N)c(C(=O)O)c1 ?
PP5 inh: 1.7; PP1 inh: -2.6; GSTO1 counter: 57.0*; Apaf-1 inh: 66.9*; GSTO1 inh conf: 23.6

How did CC(=O)Nc1ccc(Sc2ccccc2C(=O)O)cn1 do in these assays?
TDP2 inh: 13.3; PP5 inh: -1.3; PP1 inh: -2.2; GSTO1 counter: 44.3*; Apaf-1 inh: 28.1; GSTO1 inh conf: 25.5

Screening results from PubChem.
